Measured values taken from article PMC4029506 (Bioorganic & medicinal chemistry, 2014).

What was measured:
[1] = target: T1, purified recombinant rat FAAH (rFAAH) (Rattus norvegicus, UniProt P97612); assay: FAAH enzyme inhibition assay; format: biochemical; settings: for fold loss in activity / fold less potent than 3 against FAAH: relative to 3
T1 sequence (P97612 30-579 limits assumed): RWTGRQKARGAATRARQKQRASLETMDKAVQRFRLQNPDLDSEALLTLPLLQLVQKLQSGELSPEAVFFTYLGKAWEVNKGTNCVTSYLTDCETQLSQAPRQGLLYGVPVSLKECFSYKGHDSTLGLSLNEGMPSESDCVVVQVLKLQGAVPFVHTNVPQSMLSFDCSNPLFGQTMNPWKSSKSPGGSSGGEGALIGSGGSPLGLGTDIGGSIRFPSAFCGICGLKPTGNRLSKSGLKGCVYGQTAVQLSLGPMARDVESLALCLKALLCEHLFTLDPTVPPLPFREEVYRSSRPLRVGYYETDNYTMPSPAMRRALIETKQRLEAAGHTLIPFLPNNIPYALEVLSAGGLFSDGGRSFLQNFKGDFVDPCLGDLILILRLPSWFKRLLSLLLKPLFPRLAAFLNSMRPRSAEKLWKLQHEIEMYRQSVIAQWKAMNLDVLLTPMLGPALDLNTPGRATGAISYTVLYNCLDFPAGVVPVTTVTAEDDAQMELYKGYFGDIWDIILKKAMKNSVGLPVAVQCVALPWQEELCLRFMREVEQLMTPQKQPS

[2] = Hemiketal / hydrate; format: physicochemical; settings: for hydrate (gem diol) formation at 24 h: 7% D2O–DMSO-d6, 24 h; for hydrate (gem diol) formation initially: 7% D2O–DMSO-d6, initially; for hemiketal formation: in CD3OD
[3] = Epimerization in assay buffer without enzyme, monitored by chiral HPLC; format: physicochemical; settings: assay buffer pH 9.1, without enzyme, 30 min
Outline: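 Test compound dissolved in DMSO and added to assay buffer (pH 9.1) with no enzyme. Enantiopurity was followed by chiral HPLC over a 30 min exposure. Loss of enantiomeric excess is reported as percent change.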

[4] = Racemization after dissolution in a variety of solvents; format: physicochemical; settings: 5% Et3N in EtOAc
[5] = system: serine hydrolases in the mouse brain proteome including KIAA1363, MAGL, and ABHD6; assay: Activity-based protein profile; format: biochemical; settings: both enantiomers; mouse brain proteome 1 mg/mL, FP-rhodamine 100 nM, 10 nM to 100 μM
[6] = system: P450 3A4; settings: cited from earlier work
[7] = previously observed; cited from earlier work
[8] = system: P450 2C9; settings: cited from earlier work
[9] = system: cannabinoid CB2 receptor; settings: cited from earlier work
[10] = system: FAAH; settings: cited from earlier work
[11] = system: P450 2D6; settings: cited from earlier work
[12] = system: vanilloid receptors; settings: cited from earlier work
[13] = system: cannabinoid CB1 receptor; settings: cited from earlier work
[14] = system: human ether-a-go-go related gene (hERG); settings: cited from earlier work

O=C(c1ncc(I)o1)C1COc2cc(Oc3ccccc3)ccc2C1 (stereo not drawn) [compound 54]
fold difference in potency between the two enantiomers ([1]; FAAH inhibition): 1.6 fold

O=C(c1ncco1)C1CCc2cc(Oc3ccccc3)ccc2O1 (stereo not drawn) [compound 16]
hydrate (gem diol) formation at 24 h [2]: 13% | hydrate (gem diol) formation initially [2]: no gem diol detected | hemiketal formation [2]: 38% | total change in ee (loss of enantiopurity) [3]: −6.8%

O=C(c1ncc(-c2ccccn2)o1)[C@H]1CCc2cc(Oc3ccccc3)ccc2C1 [compound 3, reference compound]
hydrate (gem diol) or hemiketal formation ([2]; CD3OD and 7% D2O–DMSO-d6): no detectable

COC(=O)c1cccc(-c2cnc(C(=O)C3CCc4cc(Oc5ccccc5)ccc4O3)o2)n1 (stereo not drawn) [compound 15]
hydrate (gem diol) formation at 24 h [2]: 27% | hydrate (gem diol) formation initially [2]: no gem diol detected | hemiketal formation [2]: 45%

O=C(c1ncc(-c2ccccn2)o1)C1COc2cc(OCc3ccccc3)ccc2C1 (stereo not drawn) [compound 46]
total change in ee (loss of enantiopurity) [3]: −4.8% | potency relative to the unsubstituted parent oxazoles ([1]; installation of the pyridine substituent at C5): roughly equipotent | fold less active than either 2 or 3 ([1]; relative to 2 or 3): 4 fold | fold loss in activity / fold less potent than 3 against FAAH [1]: 2- to 4 fold

O=C(c1ncc(-c2ccccn2)o1)C1CCc2cc(Oc3ccccc3)ccc2O1 (stereo not drawn) [compound 14]
racemization within the first hour [4]: significant racemization | time to complete epimerization ([4]; continued exposure): ≤ 48 h | hydrate (gem diol) formation at 24 h [2]: 25% | hydrate (gem diol) formation initially [2]: no gem diol detected | hemiketal formation [2]: 34% | selectivity for FAAH over all other serine hydrolases [5]: > 200 fold | total change in ee (loss of enantiopurity) [3]: −4.4% | fold loss in activity / fold less potent than 3 against FAAH [1]: 8 fold | fold reduction in activity upon introduction of the C5-pyridine substituent (14 vs 16) ([1]; relative to 16): 2 fold

O=C(CCCCCCc1ccccc1)c1ncc(-c2ccccn2)o1 [compound 2]
inhibition of P450 3A4 [6]: does not inhibit | hydrated (gem diol) state in solution [7]: do not adopt a hydrated (gem diol) state | inhibition of P450 2C9 [8]: does not inhibit | binding to CB2 [9]: does not bind | antinociception in FAAH knockout mice ([10]; FAAH knockout mice): No antinociception | in vivo activity [10]: antinociceptive and anti-inflammatory activity | levels of anandamide in vivo [10]: increases | inhibition of P450 2D6 [11]: does not inhibit | binding to vanilloid receptors [12]: does not bind | binding to CB1 [13]: does not bind | inhibition of hERG [14]: does not inhibit

O=C(c1ncc(-c2ccccn2)o1)C1COc2cc(Oc3ccccc3)ccc2C1 (stereo not drawn) [compound 47]
selectivity for FAAH over all other serine hydrolases [5]: > 200 fold | total change in ee (loss of enantiopurity) [3]: −1.7% | fold loss in activity / fold less potent than 3 against FAAH [1]: 2- to 4 fold
